The Ki is a measure of affinity in units of concentration, obtained from inhibition or displacement. Lower therefore signals tighter binding.

The values that follow come from ChEMBL document CHEMBL1142277, “Toward a structure-based model of salvinorin A recognition of the kappa-opioid receptor” (J Med Chem, 2008).

Holding throughout (assay type): cell-based
Assay [1] in a line: Displacement of [3H]diprenorphine from chimeric rat mu opioid receptor (1-150)/kappa opioid receptor (142-380) expressed in HEK293 cells. A digest of the protocol: (§1)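 Whole-cell binding: HEK-293 cells transiently transfected (calcium phosphate, 10–20 µg pcDNA) with wild-type, point-mutant or chimeric receptor, harvested 48–72 h later, washed and resuspended in 25 mM HEPES pH 7.4. Incubated with [3H]-diprenorphine, room temperature, 90 min. Separation by filtration on PEI-presoaked GF/C filters, scintillation counting. Nonspecific binding with 100 µM naloxone, norBNI or salvinorin A. Triplicates, nonlinear regression.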
On the technique in general: Loss of bound radioactivity is the signal in a displacement assay; it reports binding, not function.

The nature of assay [2]: Displacement of [3H]diprenorphine from chimeric rat kappa opioid receptor (1-227)/mouse delta opioid receptor (215-372) expressed in HEK293 cells. A digest of the protocol:
as §1

Assay [3] concerns the target Mu-type opioid receptor (Rattus norvegicus, UniProt P33535). The assay is described as follows: Displacement of [3H]diprenorphine from rat mu opioid receptor expressed in HEK293 cells. A digest of the protocol: as §1
A short description of assay [4]: Displacement of [3H]diprenorphine from chimeric rat mu opioid receptor (1-150)/kappa opioid receptor (142-227)/mu opioid receptor (234-398) expressed in HEK293 cells. In a few lines: as §1
The nature of assay [5]: Displacement of [3H]diprenorphine from chimeric rat mu opioid receptor (1-233)/kappa opioid receptor (228-380) expressed in HEK293 cells. A digest of the protocol: as §1
For assay [6], the target named is Kappa-type opioid receptor (Rattus norvegicus, UniProt P34975). The assay is described as follows: Displacement of [3H]diprenorphine from rat kappa opioid receptor expressed in HEK293 cells. A digest of the protocol:
as §1

The nature of assay [7]: Displacement of [3H]diprenorphine from chimeric rat kappa opioid receptor (1-227)/mu opioid receptor (234-398) expressed in HEK293 cells. In a few lines:
as §1

The nature of assay [8]: Displacement of [3H]diprenorphine from chimeric rat kappa opioid receptor (1-141)/mouse delta opioid receptor (132-372) expressed in HEK293 cells. A digest of the protocol: as §1
For assay [9], the target named is Mu-type opioid receptor (Rattus norvegicus, UniProt P33535, W318A). The assay is described as follows: Displacement of [3H]diprenorphine from rat mu opioid receptor W318A mutant expressed in HEK293 cells. A digest of the protocol: as §1
Assay [10] has as its target Kappa-type opioid receptor (Rattus norvegicus, UniProt P34975, Y313A). The assay is described as follows: Displacement of [3H]diprenorphine from rat kappa opioid receptor Y313A mutant expressed in HEK293 cells. In a few lines:
as §1

Assay [11] is described as follows: Displacement of [3H]diprenorphine from chimeric rat kappa opioid receptor (1-141)/mu opioid receptor (151-233)/kappa opioid receptor (228-380) expressed in HEK293 cells. In a few lines:
as §1

A short description of assay [12]: Displacement of [3H]diprenorphine from chimeric rat kappa opioid receptor (1-141)/mu opioid receptor (151-398) expressed in HEK293 cells. In a few lines:
as §1

Mu-type opioid receptor (Rattus norvegicus, UniProt P33535), sequence (P33535 whole entry): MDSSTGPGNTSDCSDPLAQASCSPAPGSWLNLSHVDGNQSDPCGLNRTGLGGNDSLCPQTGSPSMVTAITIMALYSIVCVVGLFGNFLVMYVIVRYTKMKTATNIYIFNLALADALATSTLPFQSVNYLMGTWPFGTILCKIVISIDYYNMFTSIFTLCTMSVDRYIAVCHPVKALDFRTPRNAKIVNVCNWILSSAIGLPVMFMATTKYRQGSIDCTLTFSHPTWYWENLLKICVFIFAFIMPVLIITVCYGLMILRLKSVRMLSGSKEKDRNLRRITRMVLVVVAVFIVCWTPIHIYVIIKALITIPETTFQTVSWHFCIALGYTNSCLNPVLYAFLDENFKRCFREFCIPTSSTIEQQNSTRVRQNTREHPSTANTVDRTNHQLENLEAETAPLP
Kappa-type opioid receptor (Rattus norvegicus, UniProt P34975, Y313A), sequence (P34975 whole entry Y313A): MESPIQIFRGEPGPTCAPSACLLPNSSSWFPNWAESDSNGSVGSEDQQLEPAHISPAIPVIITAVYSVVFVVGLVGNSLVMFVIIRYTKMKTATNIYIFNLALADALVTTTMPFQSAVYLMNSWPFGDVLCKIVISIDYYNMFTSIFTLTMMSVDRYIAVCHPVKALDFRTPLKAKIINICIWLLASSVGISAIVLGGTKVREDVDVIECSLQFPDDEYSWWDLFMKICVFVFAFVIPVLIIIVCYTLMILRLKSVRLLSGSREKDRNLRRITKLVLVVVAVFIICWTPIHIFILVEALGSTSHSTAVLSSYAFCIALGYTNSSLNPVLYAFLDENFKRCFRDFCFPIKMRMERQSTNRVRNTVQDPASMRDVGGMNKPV
Mu-type opioid receptor (Rattus norvegicus, UniProt P33535, W318A), sequence (P33535 whole entry W318A): as the sequence (P33535 whole entry) above, with W318A counted along it
Kappa-type opioid receptor (Rattus norvegicus, UniProt P34975), sequence (P34975 whole entry): as the sequence (P34975 whole entry Y313A) above, with A313Y counted along it

As to `COC(=O)[C@@H]1C[C@H](C(=O)c2ccccc2)C(=O)[C@H]2[C@@]1(C)CC[C@H]1C(=O)O[C@H](c3ccoc3)C[C@]21C`, the Ki in [1] is 4110 nM; in [2], 450 nM; in [3] it was 245 nM; in assay [4], 615 nM; in [5] it was 2310 nM; in assay [6] it was 1380 nM. The inhibitory constant (Ki) is 9400 nM in assay [7]; over 10000 nM in assay [8]; 426 nM in [9]; 3870 nM in assay [10]; 8320 nM in assay [11]; 1610 nM in assay [12].

As for `COC(=O)[C@@H]1C[C@H](OC(C)=O)C(=O)[C@H]2[C@@]1(C)CC[C@H]1C(=O)O[C@H](c3ccoc3)C[C@]21C` [SALVINORIN A], the Ki came out at 458 nM in [4] and 522 nM in assay [11].
